Sampled rows, rich in hits. Any-hit rate of the full collection: about 2.8%.
NPY-Y2 PAM-ag = human NPY-Y2 potentiation or agonism, primary screen; P49146; cells expressing NPY-Y2, potentiator/agonist read-out; activation, % at 3.6 µM; 0.45% of 220,000 active; AID 1359; in the data active = activation above about 27%;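 also: cells stimulated with NPY near EC25 plus isoproterenol at EC100; 0% = vehicle plus submaximal agonist and 100% = vehicle plus saturating agonist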
Target sequence (P49146 whole entry, looked up): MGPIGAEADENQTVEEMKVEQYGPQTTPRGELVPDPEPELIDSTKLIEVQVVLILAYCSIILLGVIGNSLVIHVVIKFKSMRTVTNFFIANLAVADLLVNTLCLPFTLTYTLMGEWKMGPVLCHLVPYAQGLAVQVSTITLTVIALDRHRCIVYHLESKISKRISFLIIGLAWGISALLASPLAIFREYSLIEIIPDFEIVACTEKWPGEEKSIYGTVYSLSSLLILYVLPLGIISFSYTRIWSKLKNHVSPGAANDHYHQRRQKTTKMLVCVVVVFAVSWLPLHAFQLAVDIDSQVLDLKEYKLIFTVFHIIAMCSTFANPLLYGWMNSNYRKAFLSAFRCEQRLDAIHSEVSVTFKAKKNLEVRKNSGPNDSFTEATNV
NPY-Y1 antag = blocks the human neuropeptide Y Y1 receptor; P25929; HEK293-CNG Y1 cells, membrane potential fluorescence; NPY at EC95, then isoproterenol; inhibition, % at 3.6 µM; 1% of 200,000 active;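 active = inhibition above the campaign mean inhibition of all tested compounds plus 3 SD, cut at about 20% in these data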;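 also: 0% = DMSO wells given NPY plus isoproterenol and 100% = isoproterenol alone without NPY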
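Assay system: HEK293 Y1/CNG channel cell line; Doses: single compound dose of 3.6 µM, 0.4% DMSO; Timing: dye 3 h, compound 60 min room temperature, stimulation 45 min; Technique: Membrane-potential fluorescent dye readout; Measure: % inhibition of NPY effect.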
NPY1 pot ag = potentiators or agonists of human neuropeptide Y receptor Y1; P25929; NPY-Y1 expressing cells, potentiator/agonist activation; activation, % at 3.6 µM; 0.37% of 220,000 active; in the data active = activation above about 33%, passing the limit was not always enough;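 also: cells stimulated with NPY at EC10 then isoproterenol at EC100; 0% = low agonist plus stimulus and 100% = saturating agonist plus stimulus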
EP2 mod = modulators of human EP2 prostaglandin E2 receptor; P43116; EP2-expressing cells, cAMP HTRF FRET, PGE2 co-stimulation; induction, % at 25 µM; 0.83% of 260,000 active;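 active = compounds whose cAMP rise, as percent of the full-agonist control response, exceeds 60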;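 also: rat C6 glioma line stably carrying human EP2 under a CMV promoter; the protocol text gives 20 µM as final concentration; 100% = response of wells given 1 µM PGE2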
Target sequence (P43116 whole entry, looked up): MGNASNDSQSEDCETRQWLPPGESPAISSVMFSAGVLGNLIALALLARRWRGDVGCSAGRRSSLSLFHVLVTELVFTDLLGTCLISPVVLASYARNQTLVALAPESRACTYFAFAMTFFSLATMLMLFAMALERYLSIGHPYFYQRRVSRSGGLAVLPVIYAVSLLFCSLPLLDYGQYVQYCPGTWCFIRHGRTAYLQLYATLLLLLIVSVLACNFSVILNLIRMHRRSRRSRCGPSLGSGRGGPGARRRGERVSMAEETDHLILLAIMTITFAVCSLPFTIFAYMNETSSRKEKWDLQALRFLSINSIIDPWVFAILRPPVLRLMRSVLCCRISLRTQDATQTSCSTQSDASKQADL
EP2 antag = blocks the human prostaglandin E2 receptor EP2; 0.52% of 260,000 active; C6 glioma cells expressing human EP2, cAMP TR-FRET; cells stimulated with saturating PGE2; inhibition, % at 25 µM; P43116; AID 1422;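 active = percent inhibition above 40 after rounding to a whole number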;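 also: rat C6 glioma host cells with rolipram phosphodiesterase inhibitor present; the protocol text gives 20 µM as final concentration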
NPY Y2 blocker = NPY-Y2 (human) receptor antagonism. AID 793. NPY-Y2 expressing cells, antagonist mode. inhibition, % at 2.7 µM. P49146. 0.99% of 140,000 active; in the data active = inhibition above about 17%;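 also: 0% = vehicle with agonist challenge and 100% = reference antagonist with challenge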
Starred values were filed as active, the others as inactive; nt = not tested or not shown; ! = not confirmed by another sample.

SMILES	NPY-Y2 PAM-ag	NPY-Y1 antag	NPY1 pot ag	EP2 mod	EP2 antag	NPY Y2 blocker
COc1ccc2c(c1)CCCC21NC(=O)NC1=O (configuration not stated)	8.6	1.8	2.3	15.0	5.1	-0.2
COc1cc2[nH]c(=O)c(C(=O)Nc3cccc(C)c3)c(O)c2cc1OC	nt	nt	nt	-11.1	36.0	nt
OC1C[C@H]2CC[C@@H](C1)N2CCCN1c2ccccc2Sc2ccc(Cl)cc21 (some centres not stated)	nt	nt	nt	-16.4	47.1*	nt
Cc1nc(Nc2ccc(O)cc2)c2c3c(sc2n1)CCCC3	3.9	nt	11.1	1.6	2.5	nt
Cc1nc2ccccn2c1C(=O)N=Nc1c(O)n(CCC(C)C)c2ccccc12	0.6	4.4	7.3	-16.0	50.7*	-0.7
c1cc2c3c(cccc3c1)NC1(CCC3(CC1)Nc1cccc4cccc(c14)N3)N2	56.1*	nt	60.5*	-41.7	88.7*	nt
O=C1C(NS(=O)(=O)c2ccccc2)=C(N2CCN(c3ccc(F)cc3)CC2)C(=O)c2ccccc21	86.8*	nt	88.6*	-2.7	8.3	nt
O=C(NCc1ccccc1)C(c1ccccn1)N(C(=O)c1csnn1)C1CCCC1 (configuration not stated)	nt	nt	nt	-14.0	17.5	nt
Nc1nonc1C(=O)NCCNCc1cc(Br)ccc1OCc1ccccc1F	-20.7	44.2*	-52.1	3.8	3.8	43.1*
CCOc1ccc(/C=C/c2[nH]c(=O)[nH]c(=O)c2[N+](=O)[O-])cc1OC	nt	nt	nt	-31.7	6.0	nt
COc1ccccc1NC(=O)Cn1cnc2sc(C)c(-c3ccc(F)cc3)c2c1=O	nt	nt	nt	-31.0	17.9	nt
COC(=O)/C=C1\OC(c2ccccc2)=CC1=O	-8.3	1.6	1.1	-120.7	124.0*	4.6
CCOC(=O)C1=C(c2ccccc2)Nc2ncnn2C1c1ccc(OC)cc1OC (configuration not stated)	nt	nt	nt	-14.4	8.9	nt
Cc1ccc2[nH]c(=O)c(CN(Cc3ccc(F)cc3)Cc3nnnn3C3CCCC3)cc2c1	nt	nt	nt	63.1*	19.3	nt
O=C(NCc1cccs1)C1CCCN1S(=O)(=O)c1ccc(Cl)cc1 (configuration not stated)	nt	nt	nt	-27.5	7.3	nt
Cc1cc(C)c2cc(C(c3nnnn3C3CCCCC3)N3CCCc4ccccc43)c(=O)[nH]c2c1 (configuration not stated)	nt	nt	nt	71.4*	7.9	nt
O=C(Cc1n[nH]c(=O)c2ccccc12)OCC(=O)N(Cc1ccccc1)Cc1ccccc1	-13.5	nt	40.0	63.1*	8.2	nt
CCn1c(=O)c(C(=O)NCc2ccccc2OC)c(O)c2ccccc21	nt	nt	nt	62.3*	13.7	nt
COc1cc(S(=O)(=O)N2CCN(Cc3ccc4c(c3)OCO4)CC2)c(C)cc1C	-5.8	14.6	-16.1	8.1	9.8	5.7
Cc1oc(C)c(C(=O)O)c1C(=O)O	-21.3	nt	4.9	-5.7	0.9	nt
Cn1ccnc1C1(O)CC2CCC(C1)N2C(=O)c1ccccc1Cl (configuration not stated)	nt	nt	nt	3.0	nt	nt
CCc1cc2cc(C)c(C)cc2nc1SCC(=O)Nc1nccs1	nt	nt	nt	4.9	7.9	nt
CS(=O)(=O)N1CCN(c2ccccc2NC(=O)c2cccs2)CC1	5.6	8.1	-26.3	14.4	8.3	2.8
CC(=O)c1cccc(NC(=S)NC(=O)c2ccccc2)c1	-2.3	-1.1	0.6	-26.0	18.3	3.1
CCOC(=O)c1c(NC(=S)Nc2ccccc2)sc2c1CCN(CC)C2	-2.5	-1.0	-9.0	-23.4	23.1	2.7
SMILES	NPY-Y2 PAM-ag	NPY-Y1 antag	NPY1 pot ag	EP2 mod	EP2 antag	NPY Y2 blocker
COc1ccc(S(=O)(=O)N2c3ccccc3OCC2C)cc1 (configuration not stated)	-5.1	11.7	3.8	15.2	7.1	nt
COc1ccccc1NC(=S)N(CCO)Cc1cc2cc(C)c(C)cc2[nH]c1=O	nt	nt	nt	11.0	11.9	nt
CSc1ccc(-c2nnn(Cc3ccc(Br)cc3)n2)cc1	-37.2	14.4	-46.9	-42.4	43.0*	14.3
O=C(Nc1ccccc1F)c1cnccn1	3.5	0.4	0.4	21.0	4.0	nt
COC(=O)c1cccc(NC(=O)COC(=O)c2ccco2)c1	nt	nt	nt	-26.9	6.7	nt
Cc1nn(C(C)C(N)=O)c(=O)c2cc3ccsc3n12 (configuration not stated)	nt	nt	nt	-13.5	10.8	nt
CN1CCC[C@H]1c1cccnc1.O=C(O)c1ccccc1O.O=C([OH2+])c1ccccc1O.O=C([OH2+])c1ccccc1O.[Mn+2]	nt	nt	nt	28.7	40.3*	nt
COc1ccccc1NC(=S)N(CCN(C)C)Cc1cc2cc(C)cc(C)c2[nH]c1=O	nt	nt	nt	-57.4	7.3	nt
CC1(C)Cc2cccc(OCC(O)CNCc3ccccn3)c2O1 (configuration not stated)	65.7*	-5.7	80.3*	4.7	11.4	4.6
CC1CCc2c(sc3ncn(C4CCN(C(=O)C5CCCO5)CC4)c(=O)c23)C1 (configuration not stated)	nt	nt	nt	-0.1	6.4	nt
C/C=C/C(=O)N1c2ccccc2C(C)=CC1(C)C	-15.3	5.8	-16.9	61.3*!	8.6	nt
Cc1cccc(C(CC(=O)NCc2ccco2)c2ccccc2)c1O (configuration not stated)	11.2	0.8	-10.4	33.8	6.5	nt
C=CCNc1nc(Nc2ccc(OC)cc2)nc(OCC)n1	1.8	0.2	1.0	61.9*!	18.6	1.6
CC(C)NC(=O)NC(=O)COc1cccc2c1OC(C)(C)C2	2.9	-0.9	-7.1	13.0	15.1	0.4
[Cu].c1ccc2c(c1)-c1nc-2nc2[n-]c(nc3nc(nc4[n-]c(n1)c1ccccc41)-c1ccccc1-3)c1ccccc21	nt	nt	nt	1.4	54.3*	nt
CC(C)OC(=O)/C(=C\c1ccc2c(c1)c1ccccc1n2C)NC(=O)c1ccccc1	-30.1	23.3*	-46.7	0.7	13.6	5.8
COc1cc(-c2nnc(N(C(=O)C3CCCCC3)C(C)C)s2)cc(OC)c1OC	nt	nt	nt	-31.4	6.0	nt
CCOC(=O)Cn1c(=O)oc2cc(S(=O)(=O)NCc3ccccn3)ccc21	2.6	0.4	0.0	14.4	10.2	0.6
Cc1cc(O)c(C(C)C)cc1C1(c2cc(C(C)C)c(O)cc2C)OC(=O)c2ccccc21	70.1*	nt	76.3*	3.6	76.4*!	nt
Cn1c(C2CCCCC2)nc2c1c(=O)[nH]c(=O)n2Cc1ccccc1	-15.5	7.8	-3.8	64.7*	8.4	nt
O=C(Nc1ccccc1OC(F)F)c1oc2ccccc2c1COc1ccccc1	-1.9	3.5	11.9	45.5	6.1	2.9
Clc1ccc(-c2cc(COc3ccc4ccccc4c3)no2)cc1	-14.3	-3.5	-0.7	14.5	nt	1.0
COc1cc(C2C(C#N)=C(N)Oc3n[nH]c(C)c32)cc(Cl)c1OCc1ccc(F)cc1 (configuration not stated)	nt	nt	nt	-54.1	10.8	nt
CC(C)[C@@H]1OC(=O)C=CC=CC=CC=CC=CC[C@@H](O)[C@H](C)[C@@H](O)C[C@H](O)C[C@H](O)C[C@H](O)C[C@H](O)C[C@H](O)C[C@H](O)C=C[C@@H]1C	nt	nt	nt	-6.4	48.6*	nt

Assay outcomes deposited in PubChem BioAssay by several laboratories.
